Measured values from ChEMBL document CHEMBL5674876, “Epigenetic Activation of Pro-angiogenic Signaling Pathways in Human Endothelial Progenitors Increases Vasculogenesis” (Stem Cell Reports, 2017).
Calls of active or inactive are those of the source.

Experiments:
HUVEC [1] = experiment: Effect on pro-angiogenic property in human umbilical cord derived endothelial colony forming cells assessed as formation of capillary network on matrigel at 330 nM; format: functional, cell-based
Summary of the method: (§1)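 Drug- or vehicle-pretreated ECFCs seeded at 5,000 cells/well on phenol-red-free growth-factor-reduced Matrigel in duplicate; after 24 hr stained with 5 μg/mL calcein 5 min at 37°C, imaged at 2.5×. Total tube length expressed as percentage of vehicle control ±SEM, three independent experiments.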

HUVEC [2] = experiment: Effect on pro-angiogenic property in human umbilical cord derived endothelial colony forming cells assessed as cell migration treated at 330 nM for 10 hrs measured by crystal violet staining analysis based gap closure assay; format: functional
HUVEC [3] = experiment: Effect on pro-angiogenic property in human umbilical cord derived endothelial colony forming cells assessed as formation of capillary network on matrigel at 2.5 to 500 nM; format: functional, cell-based; conditions: dose 2.5-500 nM; summary of the method: as §1
HUVEC [4] = experiment: Effect on pro-angiogenic property in human umbilical cord derived endothelial colony forming cells assessed as cell migration treated for 10 hrs measured by crystal violet staining analysis based gap closure assay; format: functional; conditions: dose 2.5-20 nM
HUVEC [5] = experiment: Effect on pro-angiogenic property in human umbilical cord derived endothelial colony forming cells assessed as increase in SHH level by qRT-PCR analysis; format: functional, cell-based
HUVEC [6] = experiment: Effect on pro-angiogenic property in human umbilical cord derived endothelial colony forming cells assessed as increase in DLL1 level by qRT-PCR analysis; format: functional, cell-based

Measured: Activity

CC(/C=C/C(=O)NO)=C\[C@@H](C)C(=O)c1ccc(N(C)C)cc1
active: HUVEC [1] | HUVEC [2]

Cc1[nH]c2ccccc2c1CCNCc1ccc(/C=C/C(=O)NO)cc1
active: HUVEC [3] Dose-Dependent Effect | HUVEC [4] Dose-Dependent Effect | HUVEC [5] | HUVEC [6]
